Laboratory results taken from PubChem BioAssay.
Activity calls are given as the source filed them.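 How the source made its calls, unless noted: active means GFP response above 150% of the DMSO level; inconclusive means fewer than 70 events counted for a yeast strain; inactive means the rest.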

Columns and labels:
[1] = hit retest on RPL19A-GFP reporter strain – cell-based, S. cerevisiae, flow cytometry, cherry picks, mother/daughter gates, confirmation (AID 2270;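 active means GFP response below 50% of the DMSO control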); conditions: 3 h, at 10 µM, stronger effect = lower value, 100 = same GFP as DMSO wells
[2] = yeast TOR pathway reporter LAP4-GFP change – cell-based, cherry picks, flow cytometry, mother/daughter gates, confirmation (AID 2271;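 active means GFP response above 150% of the DMSO control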;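 further: ratio of sample to DMSO plate mean so 100% equals DMSO level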); conditions: S. cerevisiae LAP4-GFP strain, 3 h, at 10 µM, stronger effect = higher value, 100 means same as DMSO control
Method in brief: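 System: GFP-fusion yeast strain; Incubation: compound exposure 3 h at 30 °C, end-over-end rotation; Measured by: GFP by flow cytometry; Read-out: median GFP fluorescence as percent of plate-mean DMSO wells; Medium: synthetic complete (SC) yeast growth medium; Compound: single test-compound dose, 10 µM final; Benchmarks: DMSO-only negative wells, rapamycin 400 ng/mL positive wells.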

[3] = TOR pathway reporter MEP2-GFP, retest of hits – S. cerevisiae, flow cytometry GFP, cherry picks, confirmation (AID 2272;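 active means GFP response above 150% of the DMSO control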;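 further: ratio of well signal to plate DMSO mean so 100% equals DMSO level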); conditions: S. cerevisiae MEP2-GFP strain, 3 h, at 10 µM, stronger effect = higher value
[4] = yeast AGP1-GFP fluorescence change, single-dose – cell-based, flow cytometry, S. cerevisiae, cherry picks, confirmation (AID 2273);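 further: median GFP channel fluorescence over the whole cell population gate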; conditions: S. cerevisiae AGP1-GFP strain, 3 h, at 10 µM
[5] = TOR pathway CIT2 reporter hit retest – S. cerevisiae, GFP fusion, cherry picks, mother/daughter gates, confirmation (AID 2274); conditions: S. cerevisiae CIT2-GFP strain, flow cytometry, 3 h, at 10 µM, stronger effect = higher value
[6] = measured here: daughter cell gate
[7] = measured here: mother cell gate
[8] = measured here: daughter cell gate response
[9] = measured here: mother cell gate response

| Structure (SMILES) | GFP response vs DMSO [1] | GFP response vs DMSO [1, 6] [%] | GFP response vs DMSO [1, 7] [%] | GFP response relative to DMSO [2] | GFP response relative to DMSO [2, 8] [%] | GFP response relative to DMSO [2, 9] [%] | GFP response vs DMSO [3] | GFP response, % of DMSO [4] | GFP response, % of DMSO [5] | GFP response, % of DMSO [5, 6] [%] | GFP response, % of DMSO [5, 7] [%] |
| --- | --- | --- | --- | --- | --- | --- | --- | --- | --- | --- | --- |
| CCCc1[nH]nc2c1C(c1ccc(OC)c(Cn3nc(C)c(Br)c3C)c1)C(C#N)=C(N)O2 (stereo not drawn) | 95% (inactive) | 94.2 | 96.2 | 97.7% (inactive) | 97.9 | 98.5 | 99.5% (inactive) | 99.3% (inactive) | 97.8% (inactive) | 98.3 | 95.6 |
| COc1cccc(NC(=O)Nc2ccc3c(c2)nnn3C)c1 | 97.8% (inactive) | 98.1 | 96.9 | 103% (inactive) | 102 | 104 | 100% (inactive) | 97.2% (inactive) | 101% (inactive) | 103 | 101 |
| O=C(/C(=C/c1ccccc1)n1cncn1)c1ccc(Cl)cc1Cl | 96% (inactive) | 92.7 | 93.5 | 149% (inactive) | 125 | 162 | 98.8% (inactive) | 106% (inactive) | 86% (inactive) | 85.7 | 79.8 |
| O=[N+]([O-])c1cc(Cl)c2cccnc2c1O | 100% (inactive) | 94.9 | 102 | 174% (active) | 141 | 181 | 118% (inactive) | 100% (inactive) | 99.3% (inactive) | 96.4 | 94.5 |
| Cc1ccc(C2=NN(S(C)(=O)=O)C(c3ccc4nccnc4c3)C2)cc1 (stereo not drawn) | 98.6% (inactive) | 99.4 | 97.6 | 101% (inactive) | 101 | 99.3 | 100% (inactive) | 96.8% (inactive) | 101% (inactive) | 103 | 99.7 |
| Cc1cc(-c2csc3nc[nH]c(=S)c23)cc(C)c1C | 96.3% (inactive) | 98.1 | 95 | 112% (inactive) | 114 | 109 | 127% (inactive) | 118% (inactive) | 106% (inactive) | 110 | 104 |
| COc1ccc(CNC(=O)c2c(O)c3ccccc3n(C)c2=O)cc1OC | 96.9% (inactive) | 97.8 | 96.7 | 90.6% (inactive) | 92.9 | 91.3 | 110% (inactive) | 99.1% (inactive) | 103% (inactive) | 105 | 103 |
| CNC(=O)/C(C#N)=C/c1c(N2CCCCCC2)nc2ccccn2c1=O | 98.7% (inactive) | 100 | 98.2 | 104% (inactive) | 104 | 106 | 112% (inactive) | 98.6% (inactive) | 108% (inactive) | 110 | 108 |
| Cc1ccc(S(=O)(=O)N2C3C=CC(C3)C2C(=O)O)cc1 (stereo not drawn) | 96% (inactive) | 97.6 | 95.2 | 95.3% (inactive) | 96 | 94.4 | 106% (inactive) | 98.4% (inactive) | 97.2% (inactive) | 97.6 | 98.2 |
| CC(=O)Nc1ccc(Nc2cc(C)nc3c(-c4ccc(Cl)cc4)c(C)nn23)cc1 | 94.6% (inactive) | 94.4 | 95.8 | 94.1% (inactive) | 92.8 | 95.1 | 100% (inactive) | 95% (inactive) | 105% (inactive) | 105 | 104 |
| Cc1nc(Sc2ccc(Cl)cc2)c(C#N)c(C)c1[N+](=O)[O-] | 100% (inactive) | 100 | 98.2 | 91.8% (inactive) | 94.4 | 91.3 | 108% (inactive) | 94.3% (inactive) | 104% (inactive) | 105 | 103 |
| Cc1cc(OCc2ccc(C(=O)NN=C3CCCC3)cc2)ccc1Cl | 103% (inactive) | 98.7 | 96.1 | 132% (inactive) | 116 | 135 | 120% (inactive) | 101% (inactive) | 95.2% (inactive) | 91.5 | 89.1 |
| Cc1cccc(C)c1OCCOC(=O)c1n[nH]c2ccccc12 | 98.8% (inactive) | 97 | 100 | 96.5% (inactive) | 93.6 | 82.8 | 106% (inactive) | 91.9% (inactive) | 95% (inactive) | 96.4 | 93.3 |
| CCOc1ccc(-c2nc(-c3ccc(OC)cc3)no2)cc1OCC | 101% (inactive) | 101 | 101 | 94.2% (inactive) | 92.2 | 93.6 | 102% (inactive) | 96% (inactive) | 99.3% (inactive) | 100 | 99.1 |
| O=C(CSc1ccc(Cl)cc1)Nc1cccc(-c2nc3ccccc3[nH]2)c1 | 97.8% (inactive) | 98 | 97.8 | 101% (inactive) | 97.9 | 101 | 99.5% (inactive) | 98% (inactive) | 96.4% (inactive) | 96.4 | 95.6 |
| CCc1nnc(NC(=O)c2ccc(S(=O)(=O)N3CCCC(C)C3)cc2)o1 (stereo not drawn) | 101% (inactive) | 99.1 | 98.5 | 98.2% (inactive) | 97.5 | 100 | 101% (inactive) | 105% (inactive) | 102% (inactive) | 105 | 99.3 |
| CCN(Cc1ccccc1)S(=O)(=O)c1ccc(C(=O)Nc2nnc(C)o2)cc1 | 97.2% (inactive) | 98.5 | 98.6 | 102% (inactive) | 102 | 107 | 102% (inactive) | 100% (inactive) | 101% (inactive) | 102 | 101 |

| Structure (SMILES) | GFP response vs DMSO [1] | GFP response vs DMSO [1, 6] [%] | GFP response vs DMSO [1, 7] [%] | GFP response relative to DMSO [2] | GFP response relative to DMSO [2, 8] [%] | GFP response relative to DMSO [2, 9] [%] | GFP response vs DMSO [3] | GFP response, % of DMSO [4] | GFP response, % of DMSO [5] | GFP response, % of DMSO [5, 6] [%] | GFP response, % of DMSO [5, 7] [%] |
| --- | --- | --- | --- | --- | --- | --- | --- | --- | --- | --- | --- |
| COc1ccc(CN2CCSc3sccc3C2=O)cc1 | 93.2% (inactive) | 90.7 | 93.9 | 110% (inactive) | 109 | 112 | 92.6% (inactive) | 97.3% (inactive) | 102% (inactive) | 103 | 102 |
| COc1cc(/C=C2\N=C(c3c(-c4ccccc4)noc3C)OC2=O)ccc1OC(C)=O | 98.6% (inactive) | 100 | 98.9 | 91.5% (inactive) | 92.8 | 89.7 | 100% (inactive) | 99.3% (inactive) | 103% (inactive) | 103 | 101 |
| CCN(CC)c1ccc(/C=C2\SC(=O)N(C(C)C)C2=O)o1 | 99.6% (inactive) | 99.8 | 96.5 | 117% (inactive) | 116 | 117 | 132% (inactive) | 105% (inactive) | 112% (inactive) | 115 | 110 |
| CC1(C)CCN2CCC(C)(C)c3c(O)ccc1c32 | 105% (inactive) | 105 | 107 | 115% (inactive) | 123 | 115 | 139% (inactive) | 101% (inactive) | 121% (inactive) | 123 | 119 |
| Cc1ccc2c(c1)c(/C=C/c1cc[n+](C)cc1)c(C)n2C | 107% (inactive) | 109 | 108 | 178% (active) | 194 | 173 | 226% (active) | 114% (inactive) | 184% (active) | 191 | 177 |
| NC1=NC(=O)C(CC(=O)c2ccc(Cl)cc2)S1 (stereo not drawn) | 99.9% (inactive) | 100 | 99.8 | 106% (inactive) | 99.3 | 107 | 102% (inactive) | 96.7% (inactive) | 96.4% (inactive) | 96.4 | 94.5 |
| O=[N+]([O-])c1ccc(Sc2nc3ccccc3o2)c([N+](=O)[O-])c1 | 93.5% (inactive) | 93.4 | 92 | 157% (active) | 151 | 158 | 114% (inactive) | 96% (inactive) | 108% (inactive) | 109 | 100 |
| COCCN(CCOC)S(=O)(=O)c1ccc(C(=O)Nc2nnc(C3CC3)o2)cc1 | 101% (inactive) | 99.8 | 101 | 93.8% (inactive) | 94.1 | 95.2 | 100% (inactive) | 101% (inactive) | 106% (inactive) | 105 | 106 |
| CC(Oc1ccc(Cl)cc1)C(=O)NNC(=S)NC(=O)c1ccco1 (stereo not drawn) | 99.6% (inactive) | 97.1 | 97.2 | 227% (active) | 112 | 205 | 128% (inactive) | 115% (inactive) | 106% (inactive) | 88.4 | 93.2 |
| Cc1ccc(CS(=O)(=O)c2ncc(Cl)c(C(=O)Nc3nnc(C)s3)n2)cc1 | 99.6% (inactive) | 99.8 | 98.6 | 102% (inactive) | 104 | 104 | 101% (inactive) | 113% (inactive) | 103% (inactive) | 99.3 | 104 |
| Nc1ccc(S(=O)(=O)c2ccccc2)nc1 | 103% (inactive) | 104 | 104 | 99.8% (inactive) | 98.7 | 99.3 | 104% (inactive) | 95.7% (inactive) | 95.2% (inactive) | 94.8 | 94.4 |
| CCOC(=O)Cc1csc(NC(=O)c2sc3nc4ccc(CC)cc4cc3c2N)n1 | 98.9% (inactive) | 99.5 | 99.4 | 95.3% (inactive) | 94.4 | 97.4 | 108% (inactive) | 107% (inactive) | 98.6% (inactive) | 99.3 | 99.3 |
| CCOc1ccccc1NC(=O)c1nc(S(=O)(=O)Cc2cccc(C)c2)ncc1Cl | 101% (inactive) | 100 | 101 | 101% (inactive) | 102 | 103 | 100% (inactive) | 101% (inactive) | 97.8% (inactive) | 96.5 | 98.7 |
| Cc1ccc(S(=O)(=O)c2ncccc2N)cc1 | 99.4% (inactive) | 99.4 | 99 | 101% (inactive) | 101 | 98.3 | 100% (inactive) | 102% (inactive) | 101% (inactive) | 101 | 99.7 |
| C/C(=N\NC(=O)c1nonc1N)c1cccs1 | 98.2% (inactive) | 98.8 | 98.1 | 102% (inactive) | 99.3 | 100 | 99.5% (inactive) | 94.5% (inactive) | 99.3% (inactive) | 98.3 | 98 |
| Cc1ccc(C2CC(c3cccs3)=NN2S(=O)(=O)c2ccc(C)cc2)cc1 (stereo not drawn) | 101% (inactive) | 100 | 102 | 98.2% (inactive) | 97.5 | 97.3 | 109% (inactive) | 99% (inactive) | 98.8% (inactive) | 97.4 | 98.1 |
